The text below walks through data of ChEMBL document CHEMBL3232746, “Diamidine compounds for selective inhibition of protein arginine methyltransferase 1” (J Med Chem, 2014).

Structures are written as SMILES. The source made the active and inactive calls. No cut-off for these calls is given here.

For orientation: inhibition means how much of the control response was suppressed. One may read the IC50 as the midpoint of a concentration-inhibition curve.

Assay [1] concerns the target T1, Protein arginine N-methyltransferase 1 (Homo sapiens, UniProt Q99873). The assay can be described thus: Inhibition of His6x-tagged recombinant PRMT1 (unknown origin) expressed in Escherichia coli BL21(DE3) using [3H]SAM and histone H4 (1 to 20) as substrate at 20 uM after 8 mins by P81 filter binding assay. The gist of the method: (§1)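 Enzyme 0.04 μM (His-PRMT1 purified on Ni-NTA, or HA-PRMT5 co-expressed with WDR77 in 293T and purified on HA beads). Assay used 0.5 μM [3H]SAM and 1 μM H4(1–20) in 50 mM HEPES pH 8.0, 50 mM NaCl, 1 mM EDTA, 0.5 mM DTT. Preincubation 5 min at room temperature, then 8 min at 30 °C. P81 filter binding with scintillation counting. Compared with no-inhibitor control.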
Target sequence in this assay (Q99873 whole entry, looked up): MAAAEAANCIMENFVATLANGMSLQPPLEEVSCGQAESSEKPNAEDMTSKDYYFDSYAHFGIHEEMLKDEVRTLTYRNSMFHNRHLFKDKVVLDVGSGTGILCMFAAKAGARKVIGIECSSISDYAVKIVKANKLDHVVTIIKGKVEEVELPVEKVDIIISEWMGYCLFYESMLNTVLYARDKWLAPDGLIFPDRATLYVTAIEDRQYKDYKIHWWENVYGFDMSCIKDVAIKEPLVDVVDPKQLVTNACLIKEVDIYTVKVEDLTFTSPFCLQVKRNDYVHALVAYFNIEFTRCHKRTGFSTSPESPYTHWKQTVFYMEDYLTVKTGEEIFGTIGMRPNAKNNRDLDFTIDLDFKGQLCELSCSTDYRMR

Assay [2] concerns the target T2, Protein arginine N-methyltransferase 5 (Homo sapiens, UniProt O14744). Briefly: Inhibition of HA-tagged recombinant PRMT5 (unknown origin) expressed in HEK293T cells using [3H]SAM and histone H4 (1 to 20) as substrate at 20 uM after 8 mins by P81 filter binding assay. In short, it runs like this: as §1
Assay [3] has as its target T2, Protein arginine N-methyltransferase 5. The assay can be described thus: Inhibition of HA-tagged recombinant PRMT5 (unknown origin) expressed in HEK293T cells using [3H]SAM and histone H4 (1 to 20) as substrate after 8 mins by P81 filter binding assay. Also noted: species or system HEK-293T. In short, it runs like this: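 HA-PRMT5 from HEK293T co-transfected with PRMT5 and WDR77 plasmids, HA-bead purified; 0.04 μM enzyme, 0.5 μM [3H]SAM, 1 μM H4(1–20) in HEPES pH 8.0 buffer; inhibitor preincubated with enzyme and SAM 5 min before peptide start; 8 min at 30 °C; P81 disks washed in NaHCO3 pH 9.0, scintillation counted; IC50 over varied inhibitor concentrations.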

Assay [4] addresses T1, Protein arginine N-methyltransferase 1. The assay can be described thus: Competitive inhibition of His6x-tagged recombinant PRMT1 (unknown origin) expressed in Escherichia coli BL21(DE3) using [3H]SAM and histone H4 (1 to 20) as substrate by double reciprocal plot analysis. The gist of the method: (§2)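 Radiometric P81 filter-binding kinetics in 50 mM HEPES pH 8.0, 50 mM NaCl, 1 mM EDTA, 0.5 mM DTT, 30 °C; inhibitor at 0, 10, 20, 30, 40 μM; initial velocities with H4-20 varied at 3 μM [3H]SAM, or [3H]SAM varied at 15 μM H4-20; Michaelis–Menten and double-reciprocal analysis giving Kis and Kii.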
Target sequence in this assay (Q99873 whole entry, looked up): as above

The target of assay [5] is Protein arginine N-methyltransferase 6 (Homo sapiens, UniProt Q96LA8). Briefly: Inhibition of His6x-tagged PRMT6 (unknown origin) using [3H]SAM and histone H3.1 as substrate at 20 uM after 1 hr by P81 filter binding assay. The gist of the method: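 P81 filter-binding assay with 1 μM histone H3.1 as acceptor and 0.5 μM [3H]SAM in 50 mM HEPES pH 8.0, 50 mM NaCl, 1 mM EDTA, 0.5 mM DTT; enzyme, SAM and inhibitor preincubated 5 min, then substrate added; 1 h at 30 °C; methylation by scintillation counting.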
Sequence of Protein arginine N-methyltransferase 6 (Q96LA8 whole entry): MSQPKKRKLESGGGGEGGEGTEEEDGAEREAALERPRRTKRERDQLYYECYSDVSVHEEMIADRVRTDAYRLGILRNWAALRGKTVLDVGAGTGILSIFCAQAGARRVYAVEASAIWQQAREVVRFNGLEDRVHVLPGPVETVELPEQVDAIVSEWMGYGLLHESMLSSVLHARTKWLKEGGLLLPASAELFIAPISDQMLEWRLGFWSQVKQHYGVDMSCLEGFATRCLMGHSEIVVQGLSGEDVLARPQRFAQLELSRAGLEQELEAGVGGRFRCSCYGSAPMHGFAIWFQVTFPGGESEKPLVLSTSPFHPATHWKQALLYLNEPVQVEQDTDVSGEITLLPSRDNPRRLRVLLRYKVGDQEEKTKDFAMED

In assay [6] the target is T3, Histone-arginine methyltransferase CARM1 (Homo sapiens, UniProt Q86X55).
T3 sequence (Q86X55 whole entry): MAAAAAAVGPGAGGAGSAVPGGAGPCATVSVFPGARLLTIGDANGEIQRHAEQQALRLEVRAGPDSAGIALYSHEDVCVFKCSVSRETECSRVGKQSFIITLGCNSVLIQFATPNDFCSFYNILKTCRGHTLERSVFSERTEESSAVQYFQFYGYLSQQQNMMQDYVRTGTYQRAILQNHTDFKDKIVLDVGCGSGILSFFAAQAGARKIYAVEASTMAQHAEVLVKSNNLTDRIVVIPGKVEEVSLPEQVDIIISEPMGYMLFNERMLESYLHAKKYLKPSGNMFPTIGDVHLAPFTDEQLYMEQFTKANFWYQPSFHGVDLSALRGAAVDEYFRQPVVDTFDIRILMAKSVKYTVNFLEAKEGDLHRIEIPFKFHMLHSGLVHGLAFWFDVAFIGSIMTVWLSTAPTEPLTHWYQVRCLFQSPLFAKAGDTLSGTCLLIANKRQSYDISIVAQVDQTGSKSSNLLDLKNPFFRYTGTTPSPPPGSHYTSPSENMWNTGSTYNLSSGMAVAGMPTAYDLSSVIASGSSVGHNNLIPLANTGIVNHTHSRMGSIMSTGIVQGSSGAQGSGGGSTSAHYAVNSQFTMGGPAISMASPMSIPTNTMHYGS
Briefly: Inhibition of GST-tagged CARM1 (unknown origin) using [3H]SAM and histone H3.1 as substrate at 20 uM after 1 hr by P81 filter binding assay.

For assay [7], the target named is T1, Protein arginine N-methyltransferase 1. Briefly: Inhibition of PRMT1 in human 293T cells assessed as reduction of GFP-ALY methylation by Western blot analysis. The class given is cell-based. The gist of the method:
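GFP-ALY stably expressing 293T cells in DMEM + 10% FBS, treated 15 h with 20 μM compound; lysed on ice in NP-40 buffer; GFP-ALY pulled down on GFP antibody beads; SDS-PAGE and Western blot with ASYM24 methylarginine antibody, equal GFP-ALY loading.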
Target sequence in this assay (Q99873 whole entry, looked up): as the sequence (Q99873 whole entry, looked up) above
For orientation: In western blotting, separated proteins are transferred to a membrane and probed.

The target is the same in assay [8]. Briefly: Uncompetitive inhibition of His6x-tagged recombinant PRMT1 (unknown origin) expressed in Escherichia coli BL21(DE3) using [3H]SAM and histone H4 (1 to 20) as substrate by double reciprocal plot analysis. The gist of the method:
as §2
Target sequence in this assay (Q99873 whole entry, looked up): as above

The species entered for a further assay is Homo sapiens. Briefly: Antiproliferative activity against human CHRF-288-11 cells harboring trisomy 21 assessed as cell viability at 20 uM measured everyday for 3 days by CellTiter-Glo assay. In kind it is functional, cell-based. The gist of the method: (§3)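 RPMI + 10% FBS culture; 1000–1500 cells seeded per well; 20 μM compound or matching DMSO volume added; CellTiter-Glo luminescence read at 0, 24, 48, 72 h after treatment; viability expressed as percent of viable cells relative to DMSO-treated control.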

Another assay concerns CMY. Briefly: Antiproliferative activity against human CMY cells harboring trisomy 21 assessed as cell viability at 20 uM measured everyday for 3 days by CellTiter-Glo assay. In kind it is functional, cell-based. The gist of the method: as §3
(Cellular ATP, detected with luciferase, serves as a proxy for viable cell number.)

A further assay concerns MOLM-13. The assay can be described thus: Antiproliferative activity against human MOLM13 cells with MLL-AF9 translocation assessed as cell viability at 20 uM measured everyday for 3 days by CellTiter-Glo assay. The class given is functional, cell-based. In short, it runs like this:
as §3

The subject of the next assay is HEL. Briefly: Antiproliferative activity against human HEL cells harboring JAK2 V617F mutant assessed as cell viability at 20 uM measured everyday for 3 days by CellTiter-Glo assay. The class given is functional, cell-based. In short, it runs like this: as §3
Assay [9] concerns the target T1, Protein arginine N-methyltransferase 1. The assay can be described thus: Inhibition of His6x-tagged recombinant PRMT1 (unknown origin) expressed in Escherichia coli BL21(DE3) using fluorescein-labeled histone H4 (1 to 20) as substrate at 10 to 50 uM after 8 mins by competitive fluorescence anisotropy binding assay. In short, it runs like this:
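0.2 μM fluorescein-labelled H4(1–20) and 2 μM PRMT1 in P81 assay buffer (HEPES pH 8.0); inhibitor titrated in until signal plateaued; anisotropy read at excitation 498 nm, emission 524 nm.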
Target sequence in this assay (Q99873 whole entry, looked up): as above
(Polarisation of emitted light reports the rotation of a fluorescent probe.)

Another assay concerns HL-60. The assay can be described thus: Antiproliferative activity against human HL60 cells with PML-RAR alpha translocation assessed as cell viability at 20 uM measured everyday for 3 days by CellTiter-Glo assay. The class given is functional, cell-based. The gist of the method:
as §3

The next assay deals with Jurkat. The assay can be described thus: Antiproliferative activity against human Jurkat cells assessed as cell viability at 20 uM measured everyday for 3 days by CellTiter-Glo assay. The class given is functional, cell-based. In short, it runs like this: as §3
In assay [10] the target is T1, Protein arginine N-methyltransferase 1. The assay can be described thus: Inhibition of His6x-tagged recombinant PRMT1 (unknown origin) expressed in Escherichia coli BL21(DE3) using [3H]SAM and histone H4 (1 to 20) as substrate after 8 mins by P81 filter binding assay.
Target sequence in this assay (Q99873 whole entry): as the sequence (Q99873 whole entry, looked up) above

T2 sequence (O14744 whole entry): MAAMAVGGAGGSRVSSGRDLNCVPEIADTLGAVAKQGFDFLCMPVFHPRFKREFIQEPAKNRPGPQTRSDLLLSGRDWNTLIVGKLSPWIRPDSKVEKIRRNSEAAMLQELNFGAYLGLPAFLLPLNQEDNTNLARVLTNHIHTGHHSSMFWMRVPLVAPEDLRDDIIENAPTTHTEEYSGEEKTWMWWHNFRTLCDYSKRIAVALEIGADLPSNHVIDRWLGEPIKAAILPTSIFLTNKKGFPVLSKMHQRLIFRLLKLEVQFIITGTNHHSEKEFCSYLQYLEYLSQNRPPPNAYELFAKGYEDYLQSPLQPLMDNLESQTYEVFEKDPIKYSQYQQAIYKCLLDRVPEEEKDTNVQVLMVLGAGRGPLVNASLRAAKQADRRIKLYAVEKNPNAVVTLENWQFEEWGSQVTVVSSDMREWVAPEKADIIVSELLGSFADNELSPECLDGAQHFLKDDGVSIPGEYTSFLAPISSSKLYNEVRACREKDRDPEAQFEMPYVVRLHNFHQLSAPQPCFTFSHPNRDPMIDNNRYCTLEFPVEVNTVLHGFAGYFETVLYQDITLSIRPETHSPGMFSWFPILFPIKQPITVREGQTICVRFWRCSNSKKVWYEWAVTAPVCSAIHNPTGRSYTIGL

`N=C(N)c1ccc(-c2ccc(-c3ccc(C(=N)N)c(F)c3)o2)cc1F`: the inhibition entry in [1] and in [2] was “Active” in each case.
Turning to `N=C(N)c1ccc(-c2ccc(-c3ccc(C(=N)N)cc3)o2)cc1` [FURAMIDINE], the IC50 in assay [3] is 166 µM; in [5], 283 µM; in assay [6], more than 400 µM; in assay [10], 9.4 µM. Moreover, in assay [4], the Kis is 2.6 µM. The inhibition is more than 75% in assay [1] and 11% in assay [2]. The inhibition entry (in [7]; in the assay filed under Homo sapiens; with CMY; in the assay with MOLM-13; in [9]; in the assay on HL-60) was “Active” in each case. The inhibition entry in the assay on Jurkat was “Active”. In addition, in [8], the Kii came to 26 µM. Moreover, the inhibition entry in the assay on HEL was “inactive”.
Take `N=C(N)c1ccc(-c2ccc(-c3ccc(OCCCCCCCCOc4ccc(-c5ccc(-c6ccc(C(=N)N)cc6)o5)cc4)cc3)o2)cc1`: the inhibition in assay [1] and in assay [2] was more than 85% in each case.
As for `N=C(N)c1ccc(-c2ccc(-c3ccc(C(=N)N)nc3)o2)cc1`, the IC50 is 186 µM in [3], 211 µM in assay [5], more than 400 µM in assay [6] and 7.2 µM in assay [10].
Consider `N=C(N)c1ccc(/C=C/c2ccc(C(=N)N)cc2)cc1` [STILBAMIDINE], for which the IC50 in assay [3] was 44.1 µM; in [5], 173 µM; in assay [6], 400 µM.
